Data set [1] deals with Fibroblast. Nature of the data set: Effect on p16Ink4a mRNA expression in human Gingival fibroblast at 1 uM after 72 hrs by RT-PCR method. The data set is classed as ADME, cell-based. The procedure, abridged:
(§1)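 hGF (3500 cells/cm2) in complete medium, treated 72 h with or without H2O2 (200 μM). Real-time RT-PCR of total RNA for p53, p21 and p16INK4A. Levels normalized to β-actin and relative expression taken from Ct. Fold change vs control set to 1. Mean ± SD, two independent experiments in duplicate.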

Data set [2] has as its system Fibroblast. Briefly: Protection against H202-induced cell death in human Gingival fibroblast assessed as dead cell at 1 to 5 uM after 72 hrs by flow cytometry (reference value: 14.9%). In kind it is functional. Background: A flow cytometer gives signals particle by particle.
The test system of data set [3] is Fibroblast. Nature of the data set: Protection against H202-induced cell death in human Gingival fibroblast assessed as live cell at 1 to 5 uM after 72 hrs by flow cytometry (reference value: 85.1%). In kind it is functional.
In data set [4] the test system is Fibroblast. Briefly: Induction of cell cycle arrest in human Gingival fibroblast assessed as accumulation at G0/G1 phase at 1 uM incubated for 72 hrs by flow cytometry (reference value: 76.3%). The data set is classed as cell-based. The method, boiled down:
(§2)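 hGF seeded at 80 000 cells/well and treated in complete medium 72 h (1–5 μM) with or without H2O2 (200 μM). Percentage of cells in G0/G1, S and G2/M measured on a Muse cell analyzer with a cell cycle kit. Mean ± SD, two replicates, two independent experiments.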

In data set [5] the test system is Fibroblast. Nature of the data set: Effect on p21 mRNA expression in human Gingival fibroblast at 1 uM after 72 hrs by RT-PCR method. In kind it is ADME, cell-based. The procedure, abridged: as §1
Data set [6] deals with Fibroblast. Nature of the data set: Protection against H202-induced cell cycle blockade in human Gingival fibroblast assessed as accumulation at S phase at 1 to 5 uM after 72 hrs by flow cytometry (reference value: 11.6%). In kind it is functional. The procedure, abridged: as §2
Data set [7] relates to Fibroblast. Briefly: Induction of cell cycle arrest in human Gingival fibroblast assessed as accumulation at G2/M phase at 1 uM incubated for 72 hrs by flow cytometry (reference value: 14.9%). In kind it is cell-based. The method, boiled down:
as §2

Data set [8] relates to Fibroblast. Briefly: Protection against H202-induced oxidative stress in human Gingival fibroblast assessed as reduction in p16Ink4a expression at 1 to 5 uM after 72 hrs by RT-PCR analysis. In kind it is functional, cell-based. The method, boiled down:
as §1

Data set [9] concerns Fibroblast. Nature of the data set: Protection against H202-induced oxidative stress in human Gingival fibroblast assessed as reduction in p21 expression at 1 to 5 uM after 72 hrs by RT-PCR analysis. In kind it is functional, cell-based. The method, boiled down:
as §1

Data set [10] relates to Fibroblast. Nature of the data set: Induction of cell proliferation in human Gingival fibroblast at 1 uM after 72 hrs by MTS assay. The data set is classed as functional. The method, boiled down: (§3)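 hGF (passage 4–7) seeded at 1500 cells/well. After 24 h, starved 6 h in noncomplete medium, then treated 72 h (5 nM–50 μM range, 0.5% DMSO final) with or without H2O2 (200 μM). Read by MTS absorbance at 490 nm as % proliferation vs control (100%). Mean ± SD, three replicates, two independent experiments.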
(Formazan colour is commonly taken as a measure of viable cells.)

Data set [11] concerns Fibroblast. Briefly: Induction of cell death in human Gingival fibroblast assessed as dead cell at 1 uM after 72 hrs by flow cytometry (reference value: 3%). The data set is classed as cell-based.
The test system of data set [12] is Fibroblast. Nature of the data set: Downregulation of LPS-induced IL-6 expression in human Gingival fibroblast at 1 to 5 uM after 72 hrs by RT-PCR analysis. The data set is classed as functional, cell-based. The procedure, abridged:
(§4)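 hGF (3500 cells/cm2) in complete medium, 1–5 μM for 72 h with or without LPS (1 μg/mL). Total RNA extracted, then real-time RT-PCR. mRNA normalized to β-actin and relative expression calculated from Ct. Specificity checked by melting curve and gel. Fold change vs control set to 1. Mean ± SD of two independent experiments in duplicate.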

For data set [13], the system named is Fibroblast. Briefly: Protection against H202-induced oxidative stress in human Gingival fibroblast assessed as reduction in p53 expression at 1 to 5 uM after 72 hrs by RT-PCR analysis. In kind it is functional, cell-based. The method, boiled down: as §1
Data set [14] deals with Fibroblast. Briefly: Protection against H202-induced cell cycle blockade in human Gingival fibroblast assessed as accumulation at G2/M phase at 1 to 5 uM after 72 hrs by flow cytometry (reference value: 39.3%). In kind it is functional. The method, boiled down:
as §2

The test system of data set [15] is Fibroblast. Nature of the data set: Downregulation of LPS-induced IL-8 expression in human Gingival fibroblast at 1 to 5 uM after 72 hrs by RT-PCR analysis. The data set is classed as functional, cell-based. The procedure, abridged: as §4
The test system of data set [16] is Fibroblast. Briefly: Antioxidant activity in human Gingival fibroblast assessed as reduction in intracellular ROS level at 1 uM after 72 hrs by H2DCFDA staining based fluorescence method. The data set is classed as functional, cell-based. The method, boiled down: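 hGF (passage 4–7) seeded 5000 cells/well, treated 72 h in complete medium with or without H2O2 200 μM. Then loaded with 50 μM DCFH2-DA in PBS-glucose for 30 min. DCF fluorescence read at ex 485/em 520 nm and normalized to crystal violet absorbance at 595 nm. Expressed as % of control; three replicates, two independent experiments.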

Data set [17] can be described thus: Induction of cell death in human Gingival fibroblast assessed as live cell at 1 uM after 72 hrs by flow cytometry (reference value: 97%). The data set is classed as cell-based. To be noted: gingival fibroblasts, read-out: Activity.
Data set [18] deals with Fibroblast. Nature of the data set: Protection against H202-induced cell cycle blockade in human Gingival fibroblast assessed as accumulation at G0/G1 phase at 1 to 5 uM after 72 hrs by flow cytometry (reference value: 42.2%). In kind it is functional. The method, boiled down:
as §2

The subject of data set [19] is Fibroblast. Nature of the data set: Induction of cell cycle arrest in human Gingival fibroblast assessed as accumulation at S phase at 1 uM incubated for 72 hrs by flow cytometry (reference value: 5%). In kind it is cell-based. The method, boiled down: as §2
For data set [20], the system named is Fibroblast. Nature of the data set: Effect on p53 mRNA expression in human Gingival fibroblast at 1 uM after 72 hrs by RT-PCR method. The data set is classed as ADME, cell-based. The procedure, abridged: as §1
Data set [21] relates to Fibroblast. Briefly: Protective activity against H202-induced cell death in human Gingival fibroblast assessed as cell proliferation after 72 hrs by MTS assay (reference value: 50.9 +/- 4%). The data set is classed as functional. The method, boiled down:
as §3

For data set [22], the system named is Fibroblast. Nature of the data set: Antioxidant activity in human Gingival fibroblast assessed as reduction in H202-induced intracellular ROS level by measuring ROS production at 1 to 5 uM after 72 hrs by H2DCFDA staining based fluorescence method (reference value: 181.9 +/- 7.4%). In kind it is functional. The arrangement: scale not given: the % may be the effect or the level left. The procedure, abridged: (§5)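 hGF seeded 5000 cells/well, treated 72 h with or without H2O2 (200 μM); then 30 min in PBS-glucose with 50 μM DCFH2-DA. DCF fluorescence read at 485/520 nm. Cells then fixed, crystal-violet stained and SDS-solubilized, with absorbance at 595 nm. Fluorescence normalized to A595 and expressed as % of control. Mean ± SD, three replicates, two independent experiments.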

For data set [23], the system named is Fibroblast. Nature of the data set: Upregulation of IL-10 expression in LPS-stimulated human Gingival fibroblast at 1 to 5 uM after 72 hrs by RT-PCR analysis. In kind it is functional, cell-based. The method, boiled down: as §4
For data set [24], the system named is Fibroblast. Nature of the data set: Growth inhibition of human Gingival fibroblast at 50 uM after 72 hrs by MTS assay. In kind it is cell-based. The procedure, abridged:
(§6)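 Gingival fibroblasts seeded at 1500 cells/well, then starved 6 h in noncomplete medium after 24 h. Exposed for 72 h to 5 nM–50 μM (DMSO 0.5% final), with or without H2O2 200 μM. MTS absorbance read at 490 nm and expressed as % proliferation vs control set to 100%. Mean ± SD of three replicates from two experiments.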

Data set [25] relates to Fibroblast. Briefly: Induction of cell proliferation in human Gingival fibroblast at 0.5 to 10 uM after 72 hrs by MTS assay. The data set is classed as functional, cell-based. The method, boiled down:
as §6

The test system of data set [26] is Fibroblast. Briefly: Growth inhibition of human Gingival fibroblast at 5 uM after 72 hrs by MTS assay. In kind it is cell-based. The procedure, abridged:
as §3

The subject of data set [27] is Fibroblast. Nature of the data set: Antioxidant activity in human Gingival fibroblast assessed as reduction in H202-induced intracellular ROS level by measuring ROS production at […] after 72 hrs by H2DCFDA staining based fluorescence method (reference value: 181.9 +/- 7.4%). In kind it is functional. The arrangement: scale not given: the % may be the effect or the level left. The procedure, abridged: as §5

Data set [28] relates to Fibroblast. Nature of the data set: Protection against H202-induced cell cycle blockade in human Gingival fibroblast assessed as accumulation at S phase after 72 hrs by flow cytometry (reference value: 11.6%). The data set is classed as functional. The procedure, abridged: as §2
Data set [29] deals with Fibroblast. Briefly: Protection against H202-induced cell cycle blockade in human Gingival fibroblast assessed as accumulation at G2/M phase after 72 hrs by flow cytometry (reference value: 39.3%). The data set is classed as functional. The procedure, abridged:
as §2

Data set [30] has as its system Fibroblast. Briefly: Protection against H202-induced cell cycle blockade in human Gingival fibroblast assessed as accumulation at G0/G1 phase after 72 hrs by flow cytometry (reference value: 42.2%). In kind it is functional. The procedure, abridged: as §2

Activity calls are given as the source filed them. No cut-off for these calls is given here.

On to `C[C@@H]1O[C@@H](Oc2cc(O)c3c(=O)c(O[C@@H]4O[C@H](CO)[C@H](O)[C@H](O)[C@H]4O[C@@H]4O[C@H](CO)[C@@H](O)[C@H](O)[C@H]4O)c(-c4ccc(O)cc4)oc3c2)[C@H](O)[C@H](O)[C@H]1O`, for which the Activity result in the data set with Fibroblast [1] is recorded as “Toxic”; in the data set with Fibroblast [2] it was 10%; with Fibroblast [3], 90%; in the data set on Fibroblast [4], 81.5%; in the data set with Fibroblast [5] it was “Non-Toxic”; in the data set on Fibroblast [6], 13%. In addition, the Activity in the data set with Fibroblast [7] is on record as 10.5%; in the data set on Fibroblast [10], 125.6%; in the data set on Fibroblast [11], 6.7%; in the data set with Fibroblast [14], 14.2%; in the data set on Fibroblast [18], 69.8%; in the data set on Fibroblast [19], 4.8%. The Activity result in the data set with Fibroblast [20] is given as “Non-Toxic”; in the data set on Fibroblast [21], 68.8%; in the data set with Fibroblast [22], 124.2%. In addition, the result in the data set on Fibroblast [8], in the data set on Fibroblast [9], in the data set on Fibroblast [12], in the data set with Fibroblast [13], in the data set on Fibroblast [15] and in the data set on Fibroblast [16] was Active. Besides, in the data set on Fibroblast [23], the result was Active. In data set [17], the viability at 72 h, 1 µM came to 93.3%.
For `O=c1c(O)c(-c2ccc(O)cc2)oc2cc(O)cc(O)c12` [KAEMPFEROL], the “growth inhibition (GI)” value in the data set with Fibroblast [24] is listed as “Toxic”. Moreover, in the data set with Fibroblast [25], the outcome was inactive.
`C[C@@H]1O[C@@H](Oc2cc(O)c3c(=O)c(O[C@@H]4O[C@H](CO)[C@H](O)[C@H](O)[C@H]4O[C@@H]4O[C@H](CO)[C@@H](O)[C@H](O)[C@H]4O)c(-c4ccc(O)c(O)c4)oc3c2)[C@H](O)[C@H](O)[C@H]1O`: the “growth inhibition (GI)” value in the data set with Fibroblast [26] is reported as “Toxic”.
The same measure, in the same setting: under `O=c1c(O[C@@H]2O[C@H](CO)[C@H](O)[C@H](O)[C@H]2O[C@@H]2O[C@H](CO)[C@@H](O)[C@H](O)[C@H]2O)c(-c2ccc(O)cc2)oc2cc(O)cc(O)c12` stands “Toxic”.
On to `O=c1c(O)c(-c2ccc(O)c(O)c2)oc2cc(O)cc(O)c12` [QUERCETIN], for which the “growth inhibition (GI)” value with Fibroblast [24] is given as “Toxic”. For the same compound, in the data set on Fibroblast [16], the result was Active. Also, the result with Fibroblast [25] was inactive.
As for `CC(=O)N[C@@H](CS)C(=O)O` [ACETYLCYSTEINE], the Activity in the data set on Fibroblast [27] stood at 109.7%; with Fibroblast [28], 6.4%; with Fibroblast [29], 18.5%; in the data set on Fibroblast [21], 74.1%; in the data set with Fibroblast [30] it was 72.7%.

(Values after ChEMBL document CHEMBL4613247, “Antioxidant Activity of Compounds Isolated from Elaeagnus umbellata Promotes Human Gingival Fibroblast Well-Being” (J Nat Prod, 2020).)
